Tests used:
[1] = Metabolic stability in human liver microsomes assessed as compound remaining at 1 uM after 30 mins; type: ADME, Microsome; settings: read-out: Stability
Procedure, shortened: (§1)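 Rat or human liver microsomes (300 nM cytochrome P450) were incubated in phosphate buffer pH 7.4 with test compound and 1 mM NADPH for 30 min at 37 °C. Reactions were stopped with acetonitrile and centrifuged. Samples were analyzed by LC/MS as percent parent remaining at 30 min.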

[2] = (§2) AUC (0 to infinity) in Sprague-Dawley rat at 5 mg/kg, po; type: ADME, organism-based, Plasma; set-up: time infinity, dose 5 mg/kg, route oral; settings: Sprague-Dawley, plasma
Procedure, shortened: (§3)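 Male Sprague-Dawley rats (3–4) were gavaged at 5 mg/kg in 0.5% methyl cellulose, either singly or in a cassette. Serial arterial-cannula blood was drawn up to 6 or 24 h. Parent compound was measured in plasma by LC/MS/MS after protein precipitation. Parameters came from non-compartmental analysis.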

[3] = Metabolic stability in rat liver microsomes assessed as compound remaining at 1 uM after 30 mins; type: ADME, Microsome; settings: read-out: Stability; procedure, shortened: as §1
[4] = target: T1, C-C chemokine receptor type 1 (Homo sapiens, UniProt P32246); assay: Displacement of [125I]-MIP1-alpha from human recombinant CCR1 expressed in HEK293 cells after 4 hrs by SPA; type: cell-based
T1 sequence (P32246 whole entry): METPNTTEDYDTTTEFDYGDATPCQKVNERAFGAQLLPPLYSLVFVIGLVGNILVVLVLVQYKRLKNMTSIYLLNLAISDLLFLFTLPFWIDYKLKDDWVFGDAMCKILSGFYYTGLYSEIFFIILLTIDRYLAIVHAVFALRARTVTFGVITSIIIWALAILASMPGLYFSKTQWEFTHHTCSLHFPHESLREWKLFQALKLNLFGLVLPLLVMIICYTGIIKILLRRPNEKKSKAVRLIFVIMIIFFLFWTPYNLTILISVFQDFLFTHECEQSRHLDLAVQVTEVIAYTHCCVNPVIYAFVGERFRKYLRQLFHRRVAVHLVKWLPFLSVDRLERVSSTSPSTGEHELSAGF
Procedure, shortened: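 This was a SPA binding assay on membranes from HEK293 cells stably expressing human CCR1 from an episomal vector. Buffer was 130 mM NaCl, 5 mM KCl, 1 mM MnCl2, 50 mM Tris-HCl pH 7.4, 0.1% BSA, with SPA beads at 10 mg/ml. Compound dilutions were added, then [125I]-MIP1a at 0.1 nM final. Plates were spun 2 min, incubated 4 h, then scintillation-counted.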

Cytochrome P450 3A4 = Cytochrome P450 3A4 (Homo sapiens, UniProt P08684); assay: Inhibition of human recombinant CYP3A4 at < 10 uM; type: ADME; settings: recombinant enzyme
Procedure, shortened: (§4)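 Each human recombinant CYP isoenzyme (1A2, 2C9, 2C19, 2D6, 3A4) was run with its own fluorogenic substrate, with test compound up to […]. Fluorescence was read after a defined reaction time. Percent inhibition was fitted against log concentration to give IC50.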

[5] = Oral bioavailability in Sprague-Dawley rat plasma at 5 mg/kg; type: ADME, organism-based
Procedure, shortened: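 Male Sprague-Dawley rats (3–4) received an oral gavage of 5 mg/kg in 0.5% methyl cellulose and, separately, 1 mg/kg intravenously via an indwelling catheter. Serial arterial blood was collected. Plasma parent compound was measured by LC/MS/MS after protein precipitation. Bioavailability came from non-compartmental analysis.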

[6] = Cmax in Sprague-Dawley rat plasma at 5 mg/kg, po; type: ADME, organism-based; set-up: dose 5 mg/kg, route oral; procedure, shortened: as §3
Cytochrome P450 2C19 = Cytochrome P450 2C19 (Homo sapiens, UniProt P33261); assay: Inhibition of human recombinant CYP2C19 at < 10 uM; type: ADME; settings: recombinant enzyme; procedure, shortened: as §4
Cytochrome P450 2C9 = Cytochrome P450 2C9 (Homo sapiens, UniProt P11712); assay: Inhibition of human recombinant CYP2C9 at < 10 uM; type: ADME; settings: recombinant enzyme; procedure, shortened: as §4
[7] = Tmax in Sprague-Dawley rat plasma at 5 mg/kg, po; type: ADME, organism-based; set-up: dose 5 mg/kg, route oral; procedure, shortened: as §3
Rattus norvegicus = assay: as §2; type: ADME, organism-based, Plasma; set-up: time infinity, dose 5 mg/kg, route oral; settings: in vivo; procedure, shortened: as §3
Cytochrome P450 2D6 = Cytochrome P450 2D6 (Homo sapiens, UniProt P10635); assay: Inhibition of human recombinant CYP2D6 at < 10 uM; type: ADME; settings: recombinant enzyme; procedure, shortened: as §4
[8] = Half life in Sprague-Dawley rat plasma at 5 mg/kg, po; type: ADME, organism-based; set-up: dose 5 mg/kg, route oral; procedure, shortened: as §3
Cytochrome P450 1A2 = target: T2, Cytochrome P450 1A2 (Homo sapiens, UniProt P05177); assay: Inhibition of human recombinant CYP1A2 at < 10 uM; type: ADME; settings: recombinant enzyme; procedure, shortened: as §4
T2 sequence (P05177 whole entry): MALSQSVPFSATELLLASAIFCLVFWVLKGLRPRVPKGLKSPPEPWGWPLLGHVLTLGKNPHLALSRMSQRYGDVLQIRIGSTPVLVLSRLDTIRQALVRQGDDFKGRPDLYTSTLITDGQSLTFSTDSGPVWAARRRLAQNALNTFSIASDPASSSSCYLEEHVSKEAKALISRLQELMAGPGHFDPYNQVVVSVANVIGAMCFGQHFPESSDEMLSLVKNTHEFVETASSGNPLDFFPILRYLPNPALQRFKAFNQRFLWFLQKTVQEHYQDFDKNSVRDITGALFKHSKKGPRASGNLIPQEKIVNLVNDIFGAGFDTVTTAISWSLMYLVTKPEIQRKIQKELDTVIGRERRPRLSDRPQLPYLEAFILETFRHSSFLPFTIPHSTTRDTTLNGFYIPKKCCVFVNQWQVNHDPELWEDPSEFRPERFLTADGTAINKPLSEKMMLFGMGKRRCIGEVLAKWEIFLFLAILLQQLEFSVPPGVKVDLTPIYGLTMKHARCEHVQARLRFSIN

[9] = Antagonist activity at CCR1 in human THP1 cells assessed as inhibition of CCL3-induced chemotaxis after 3 hrs; settings: thp-1

Chain of Cytochrome P450 2D6 (P10635 whole entry): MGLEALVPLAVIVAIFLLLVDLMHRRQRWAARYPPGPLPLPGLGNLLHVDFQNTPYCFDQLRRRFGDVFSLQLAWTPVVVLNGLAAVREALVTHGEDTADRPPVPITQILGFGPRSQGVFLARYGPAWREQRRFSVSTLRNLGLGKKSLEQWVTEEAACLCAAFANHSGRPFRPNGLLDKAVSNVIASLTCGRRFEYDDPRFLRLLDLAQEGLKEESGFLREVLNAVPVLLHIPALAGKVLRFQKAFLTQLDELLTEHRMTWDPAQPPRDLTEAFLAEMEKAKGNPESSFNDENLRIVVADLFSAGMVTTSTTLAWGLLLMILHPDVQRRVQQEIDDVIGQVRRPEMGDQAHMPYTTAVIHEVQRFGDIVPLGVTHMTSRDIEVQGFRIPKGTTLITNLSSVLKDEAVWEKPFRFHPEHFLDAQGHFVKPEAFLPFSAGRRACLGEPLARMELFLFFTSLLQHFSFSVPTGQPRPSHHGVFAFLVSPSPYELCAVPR
Chain of Cytochrome P450 2C9 (P11712 whole entry): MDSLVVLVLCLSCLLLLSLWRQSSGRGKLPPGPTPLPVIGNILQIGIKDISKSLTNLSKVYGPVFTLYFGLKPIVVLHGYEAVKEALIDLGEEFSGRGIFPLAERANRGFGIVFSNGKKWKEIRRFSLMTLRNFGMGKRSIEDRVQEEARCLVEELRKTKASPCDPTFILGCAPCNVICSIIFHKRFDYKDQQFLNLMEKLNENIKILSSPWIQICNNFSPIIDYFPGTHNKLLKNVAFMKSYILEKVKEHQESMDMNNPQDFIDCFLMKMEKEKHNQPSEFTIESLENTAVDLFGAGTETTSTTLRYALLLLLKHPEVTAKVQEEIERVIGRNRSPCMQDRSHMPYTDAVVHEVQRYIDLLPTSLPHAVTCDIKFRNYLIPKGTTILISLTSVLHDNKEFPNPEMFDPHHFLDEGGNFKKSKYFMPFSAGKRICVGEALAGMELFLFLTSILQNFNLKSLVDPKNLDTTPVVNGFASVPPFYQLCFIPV
Chain of Cytochrome P450 2C19 (P33261 whole entry): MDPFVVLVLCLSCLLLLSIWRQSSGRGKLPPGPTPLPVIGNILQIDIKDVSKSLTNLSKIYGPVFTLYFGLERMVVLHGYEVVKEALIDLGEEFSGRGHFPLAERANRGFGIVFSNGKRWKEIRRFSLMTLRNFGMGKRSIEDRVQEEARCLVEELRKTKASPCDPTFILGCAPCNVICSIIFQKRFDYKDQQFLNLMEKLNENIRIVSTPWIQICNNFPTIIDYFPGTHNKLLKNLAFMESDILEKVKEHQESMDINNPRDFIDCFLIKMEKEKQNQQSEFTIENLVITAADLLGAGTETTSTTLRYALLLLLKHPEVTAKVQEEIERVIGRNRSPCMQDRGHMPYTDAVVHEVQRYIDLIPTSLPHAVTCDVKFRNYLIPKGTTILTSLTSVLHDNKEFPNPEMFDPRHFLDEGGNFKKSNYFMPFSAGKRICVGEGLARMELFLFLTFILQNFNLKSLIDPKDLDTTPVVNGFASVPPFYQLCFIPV
Chain of Cytochrome P450 3A4 (P08684 whole entry): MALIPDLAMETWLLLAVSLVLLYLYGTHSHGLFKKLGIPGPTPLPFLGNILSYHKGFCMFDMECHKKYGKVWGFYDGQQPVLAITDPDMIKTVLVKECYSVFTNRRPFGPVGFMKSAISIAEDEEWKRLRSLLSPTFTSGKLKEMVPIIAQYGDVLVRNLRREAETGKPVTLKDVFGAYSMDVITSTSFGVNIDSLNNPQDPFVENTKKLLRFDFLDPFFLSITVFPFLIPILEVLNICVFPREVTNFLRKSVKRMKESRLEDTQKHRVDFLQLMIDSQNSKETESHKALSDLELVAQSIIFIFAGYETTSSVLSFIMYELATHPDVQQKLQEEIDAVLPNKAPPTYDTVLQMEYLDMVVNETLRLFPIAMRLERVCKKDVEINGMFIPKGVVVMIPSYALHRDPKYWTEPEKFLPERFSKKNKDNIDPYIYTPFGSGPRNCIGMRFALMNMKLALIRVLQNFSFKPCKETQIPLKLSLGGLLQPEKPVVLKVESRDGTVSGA

| Compound | remaining at 0.5 h, 1 µM [1] [%] | AUC(0-inf) [2] [ng·h/mL] | remaining at 0.5 h, 1 µM [3] [%] | IC50 [4] [nM] | also measured |
| --- | --- | --- | --- | --- | --- |
| O=C(Nc1ccc(C(F)(F)F)cc1)N1CCCC1c1nccn1Cc1ccc(Cl)cc1 (stereo not given) | 39 | 100 | 55 | 65 |  |
| O=C(Nc1ccc(C(F)(F)F)cc1)N1CCC[C@@H]1c1ncnn1Cc1ccc(Cl)cc1 | 61 | 4460 | 81 | 32 |  |
| CN(Cc1ccc(Cl)cc1)C(=O)[C@H]1CCCN1C(=O)Nc1ccc(C(F)(F)F)cc1 |  |  |  |  | IC50 [9]: 22 nM |

Continued, in another order:

| remaining at 0.5 h, 1 µM [1] [%] | AUC(0-inf) [2] [ng·h/mL] | remaining at 0.5 h, 1 µM [3] [%] | IC50 [4] [nM] | Compound | also measured |
| --- | --- | --- | --- | --- | --- |
| 59 |  | 25 | 20 | O=C(Nc1ccc(C(F)(F)F)cc1)N1CCC[C@@H]1c1nnnn1Cc1ccc(Cl)cc1 |  |
|  |  |  | 810 | Cc1nc([C@H]2CCCN2C(=O)Nc2ccc(C(F)(F)F)cc2)n(Cc2ccc(Cl)cc2)n1 |  |
| 52 | 657 | 41 | 17 | O=C(Nc1ccc(C(F)(F)F)cc1)N1CCC[C@@H]1c1nncn1Cc1ccc(Cl)cc1 |  |
| 100 |  | 87 | 69 | Cc1nnc([C@H]2CCCN2C(=O)Nc2ccc(C(F)(F)F)cc2)n1Cc1ccc(Cl)cc1 | inhibition (INH) (Cytochrome P450 3A4): Not Active; bioavailability [5]: 26%; Cmax [6]: 1120 ng/mL; inhibition (INH) (Cytochrome P450 2C19): Not Active; inhibition (INH) (Cytochrome P450 2C9): Not Active; Tmax [7]: 1.1 h; AUC (Rattus norvegicus): 7649 ng·h/mL; inhibition (INH) (Cytochrome P450 2D6): Not Active; half-life [8]: 3.8 h; inhibition (INH) (Cytochrome P450 1A2): Not Active |
